UPR CHOP act: activators of apoptotic CHOP UPR arm, primary screen, cell-based, CHO-CHOP luciferase reporter, luminescence, uHTS. UPR activation; percent of tunicamycin response over DMSO baseline. activation, % at 10 µM. 330,000 tested, 0.34% active. AID 449763, 2010;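 active means at 10 µM dose, activation of 40% or more, normalized to positive control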;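 further: 100% = tunicamycin at 10 µg/mL and 0% = DMSO alone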
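Assay system: CHO cells with stable CHOP pathway luciferase reporter; Buffer or medium: F12 plus 10% serum; Times: 16-18 h cell attachment, then 6 h compound exposure, 37 °C; Signal: luciferase luminescence; Read-out basis: percent activation relative to tunicamycin control; Control set: tunicamycin high control, DMSO low control.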
Mdm2-MdmX inh: inhibitors of human Mdm2-MdmX association, primary screen, cell-based, luminescence, split luciferase, SaOS-2, uHTS. Protein Mdm4 (Homo sapiens) + E3 ubiquitin-protein ligase Mdm2 (Homo sapiens), …. SaOS-2 split-luciferase Mdm2/MdmX complementation. inhibition, % at 8 µM. 330,000 tested, 3% active. AID 485346, 2010;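 active means inhibition of at least 50% at 8 µM in the primary screen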
Target sequence (O15151 whole entry, looked up): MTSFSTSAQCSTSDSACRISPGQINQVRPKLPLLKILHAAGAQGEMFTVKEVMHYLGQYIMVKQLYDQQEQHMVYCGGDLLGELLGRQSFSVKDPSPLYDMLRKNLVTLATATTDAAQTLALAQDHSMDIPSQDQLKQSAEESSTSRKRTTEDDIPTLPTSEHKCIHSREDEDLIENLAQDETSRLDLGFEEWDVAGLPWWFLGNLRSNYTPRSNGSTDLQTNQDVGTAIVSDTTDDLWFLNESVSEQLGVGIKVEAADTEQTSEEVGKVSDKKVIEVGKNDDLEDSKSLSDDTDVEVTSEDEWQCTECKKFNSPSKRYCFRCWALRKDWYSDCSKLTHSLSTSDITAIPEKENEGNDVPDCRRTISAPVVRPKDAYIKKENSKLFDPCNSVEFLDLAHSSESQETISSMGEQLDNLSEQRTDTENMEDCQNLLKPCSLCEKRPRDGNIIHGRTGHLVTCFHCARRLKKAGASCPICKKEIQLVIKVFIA
Target sequence (Q00987 whole entry, looked up): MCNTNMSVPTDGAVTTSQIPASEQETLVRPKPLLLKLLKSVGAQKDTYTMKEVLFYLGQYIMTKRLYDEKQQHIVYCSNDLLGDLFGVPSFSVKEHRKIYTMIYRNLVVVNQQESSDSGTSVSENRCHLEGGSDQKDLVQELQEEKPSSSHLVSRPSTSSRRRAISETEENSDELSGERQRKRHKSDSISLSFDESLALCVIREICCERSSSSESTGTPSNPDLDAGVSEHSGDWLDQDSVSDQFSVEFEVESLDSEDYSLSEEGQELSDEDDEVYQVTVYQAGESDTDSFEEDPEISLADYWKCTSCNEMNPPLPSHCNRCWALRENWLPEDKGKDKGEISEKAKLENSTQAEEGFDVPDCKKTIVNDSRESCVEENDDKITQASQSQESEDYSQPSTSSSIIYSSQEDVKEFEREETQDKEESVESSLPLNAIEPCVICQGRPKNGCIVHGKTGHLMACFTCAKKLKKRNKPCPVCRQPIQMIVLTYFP
Beta cell apopt: inhibitors of cytokine-induced beta cell apoptosis, primary screen, luminescence | INS-1E cytokine-induced death, ATP luminescence, 48 h; percent of positive-control rescue, neutral wells zero | protection from apoptosis, % (test concentration not listed) | 300,000 tested, 0.8% active | AID 435005, 2010;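 active means Every replicate reaches about 75%, or at least half do and their mean reaches it too, limit read from the data; inconclusive means At least half of replicates reach the limit but their mean does not; inactive means Under half of replicates reach the limit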;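 further: 0% = cytokine-treated negative control wells and 100% = positive control rescue; higher means more ATP so stronger rescue from cytokine killing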
UPR XBP1 act: activators of adaptive XBP1 UPR arm, primary screen, cell-based, CHO-XBP1 luciferase reporter, luminescence, uHTS. activation, % at 20 µM. IRE1-XBP1 UPR activation; percent of tunicamycin response, DMSO as zero. 330,000 tested, 0.33% active. AID 463104, 2010;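 active means versus positive control, 20 µM dose yields 30% or more activation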;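 further: 100% = tunicamycin at 10 µg/mL and 0% = DMSO only wells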
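Material: CHO-XBP1 cells stably carrying IRE1-XBP1-driven luciferase reporter | Medium: F12 with 10% serum | Compound dosing: 20 µM single concentration, DMSO 1% | Incubation: Overnight seeding at 37 °C, 6 h compound treatment at 37 °C | Detection: Steady-Glo luminescence read | Read-out basis: % activation of reporter signal versus tunicamycin and DMSO controls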
CSC inhib: cancer stem cell viability inhibitors, primary screen, luminescence; cancer stem cell-like cells viability; inhibition, % at 7.5 µM; 300,000 tested, 1.1% active; AID 2717, 2010; in the data active means inhibition above about 75%; inconclusive means no clear call, values can overlap the other calls; tested in HMLE shEcad cells
SKKanGAS inh: S. pyogenes SKKanGAS growth inhibitors in kanamycin, primary screen, streptokinase expression inhibitor project, SKKanGAS strain, BacTiter-Glo luminescence. 300,000 tested, 1.3% active. 6 h. AID 1662, 2009. inhibition, % at 7.5 µM;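 active means mean replicate score, as percent of positive control median, at least 50; inconclusive means mean below 50 but one replicate at or above 50; inactive means mean and every replicate below 50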;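 further: strain carries kanamycin resistance gene driven by streptokinase promoter and grows in 40 µg/ml kanamycin; loss of luminescence reflects streptokinase promoter inhibition or plain growth inhibition; 0% = median of DMSO wells and 100% = positive control at its reference dose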
Mdm2-MdmX conf: Mdm2-MdmX complex disruptors, retested hits, confirmation, luminescence, single concentration; shares compounds with Mdm2-MdmX inh; Mdm2-MdmX binding, luminescent assay; inhibition, % at 8 µM; 10,000 tested, 55% active; in the data active means inhibition above about 40%
FLuc counter: full-length luciferase signal inhibition, confirmation, counter-screen for Mdm2/MdmX interaction inhibitor project, cell-based, single concentration, SaOS-2. shares compounds with Mdm2-MdmX inh. 6,200 tested, 77% active. inhibition, % at 8 µM. SaOS-2 full-length luciferase counterscreen, luminescence;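 active means mean inhibition at 8 µM reaching about 37%, which flags the compound as non-specific, limit read from the data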;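 further: p53-null SaOS-2 cells with luciferase driven by a doxycycline-inducible promoter; compound on cells about two nights before reading with doxycycline added after day one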
An asterisk follows results filed as active; u = inconclusive; x = not tested or not shown. Shown are actives, neighbours in structure and some others; about 4.8% of the full set was active somewhere.

SMILES	UPR CHOP act	Mdm2-MdmX inh	Beta cell apopt	UPR XBP1 act	CSC inhib	SKKanGAS inh	Mdm2-MdmX conf	FLuc counter
CCN(CC)C(=O)COc1ccc(-c2nnc(N3CCCCC3)c3ccccc23)cc1	2	8	5	0	x	-11	x	x
COC(=O)C1=CN(Cc2ccccc2)C=C(C(=O)OC)C1c1cc(F)ccc1F	4	-14	6	2	3	35	x	x
Cc1ccc(C(C)C)c(OCc2nn(CC(=O)c3ccc(OC(F)F)cc3)c3[n+]2CCCCC3)c1	2	95*	114*	5	94*	71*	87*	23
CC1CCCC(C)N1C(=O)c1cc(-c2ccc3c(c2)OCO3)on1 (stereo unspecified)	4	-88	5	-4	12	6	x	x
Cc1ccc(S(=O)(=O)NCc2ccc(N3CCN(C(=O)OC(C)(C)C)CC3)cc2)cc1	2	21	37	-6	38	-4	x	x
CN(C)S(=O)(=O)c1ccc(NC(=O)CSc2nnc(-c3ccco3)n2N)cc1	1	9	1	-1	-9	x	x	x
COc1ccc(C(=O)NNC(=O)CSc2nnc(C3CC3)n2C)cc1	2	16	8	1	1	-1	x	x
CC1Cc2ccccc2N1S(=O)(=O)c1cccc(C(=O)NCCCO)c1 (stereo unspecified)	-2	1	-1	-4	10	1	x	x
CCN(CCCNC(=O)CCn1c(=S)[nH]c2cc3c(cc2c1=O)OCO3)c1cccc(C)c1	0	57*	10	15	-10	5	-17	x
O=C(O)CCn1c(SCCOc2ccccc2F)nc2ccccc21	-1	2	0	-2	0	-3	x	x
COc1cc(/C=C(\C#N)c2ccccn2)cc(OC)c1O	1	11	4	-2	26	-4	x	x
O=C1CC(c2ccccc2F)c2cc3c(cc2N1)CCC3 (stereo unspecified)	0	58*	x	3	x	3	58*	57*
COc1ccc(OC)c(C(=O)/C=C/c2cccnc2)c1	9	68*	-10	-6	49	-7	30	56*
Nc1ccc(-c2cc3ccccc3oc2=O)cc1	-7	52*	x	-9	4	-3	30	45*
CN(C)c1ccc(NC(=O)/C=C/c2c(Cl)cccc2Cl)cc1	5	64*	6	1	x	-7	69*	50*
Cc1cc2oc(=O)cc(-c3ccccc3)c2c(C)c1-c1ccc(O)cc1	5	4	x	-2	x	x	x	x
O=C1CCCC2=C1C1c3ccccc3C(=O)N1c1ccc(C(=O)c3ccccc3)cc1N2 (stereo unspecified)	-2	56*	2	-7	-2	23	42*	67*
CN(CC(=O)Nc1ccccc1Cl)C(=O)CSc1nncn1C	2	25	0	3	-13	1	x	x
Cc1[nH]c2ccccc2c1/C=N/NC(N)=S	5	11	-7	4	2	20	x	x
CCOc1ccc(N(CC(=O)Nc2ccc(C)cc2)S(=O)(=O)c2c(C)noc2C)cc1	1	34	x	-4	7	3	x	x
O=C1CCN(Cc2ccc(Br)cc2)CCN1[C@H](CO)Cc1ccccc1	0	22	-2	-2	1	2	x	x
CC(C)Cc1ccc(CN2CCCC(NC(=O)c3cnc4ccccn4c3=O)C2)cc1 (stereo unspecified)	2	60*	-7	-5	-2	-2	20	x
Cc1cc(C(=O)NC2CCCc3c2cnn3-c2cccc(C)c2C)no1 (stereo unspecified)	2	93*	x	-6	-2	10	94*	24
Cc1cc(N2CCN(C)CC2)ccc1NC(=O)c1ccc(-c2ccc(Cl)cc2)o1	2	52*	53	-2	u	-6	45*	74*
C/C(=N\Nc1cc(C)nc(-c2ccccc2O)n1)c1ccccc1	2	25	x	4	-1	23	x	x
SMILES	UPR CHOP act	Mdm2-MdmX inh	Beta cell apopt	UPR XBP1 act	CSC inhib	SKKanGAS inh	Mdm2-MdmX conf	FLuc counter
NC(=O)Cn1c(=O)n(CCc2ccccc2)c(=O)c2c3c(sc21)CCCC3	-2	58*	-4	-2	-14	0	1	x
O=C(NC1=NCCS1)C1COc2ccccc2O1 (stereo unspecified)	-11	80*	-20	-7	x	3	81*	34
COc1cc(NC(=O)C(=O)NNC(=O)C2CCCCC2)c(OC)cc1Cl	1	28	-2	1	6	7	x	x
COc1ccc(NC(=O)CN(C)C(=O)c2c(C)nn(Cc3ccc(C)cc3)c2Cl)cc1	1	6	7	-1	-5	x	x	x
O=C(c1ccc(S(=O)(=O)Cc2ccccc2Cl)c([N+](=O)[O-])c1)N1CCOCC1	2	51*	-44	-6	11	0	42*	49*
COc1ccc(C(=O)CSc2ccc(-c3ccccc3)nn2)cc1	3	6	1	-3	-9	-10	x	x
COC(=O)c1ccc(Nc2cc(C)nc3ccccc23)cc1	2	100*	20	-1	39	-2	65*	52*
CCN1CCN(C(=O)c2cc(-c3ccc(Cl)s3)nc3ccccc23)CC1	4	10	x	-3	x	2	x	x
COc1ccc(C2=Nn3c(nnc3-c3ccccc3F)SC2)cc1OCC1CC1	1	84*	18	10	57	x	62*	37*
Cc1ccc(C(=O)Nc2ccc(NC(=O)c3cccs3)cc2)cc1[N+](=O)[O-]	2	87*	5	0	-15	-2	24	107*
CC1Cc2ccccc2N1S(=O)(=O)c1cccc(C(=O)N2CCN(c3ncccn3)CC2)c1 (stereo unspecified)	1	90*	1	-5	51	-1	89*	55*

Compound activity from PubChem BioAssay.
